Measured values reported in ChEMBL document CHEMBL3232734, “Nitric oxide (NO) releasing poly ADP-ribose polymerase 1 (PARP-1) inhibitors targeted to glutathione S-transferase P1-overexpressing cancer cells” (J Med Chem, 2014).
The source made the active and inactive calls. No cut-off for these calls is given here.

How the values were obtained:
A549 [1] = assay: Induction of endoplasmic reticulum stress in human A549 cells assessed as upregulation of BiP protein expression by immunoblot analysis; format: functional, cell-based
[2] = target: Poly [ADP-ribose] polymerase 1 (Homo sapiens, UniProt P09874); assay: Inhibition of PARP-1 (unknown origin) assessed as incorporation of biotinylated poly ADP-ribose onto histone proteins at 0.1 to 1000 nM by colorimetric analysis in presence of GSH and GSTP1
Poly [ADP-ribose] polymerase 1, sequence (P09874 whole entry): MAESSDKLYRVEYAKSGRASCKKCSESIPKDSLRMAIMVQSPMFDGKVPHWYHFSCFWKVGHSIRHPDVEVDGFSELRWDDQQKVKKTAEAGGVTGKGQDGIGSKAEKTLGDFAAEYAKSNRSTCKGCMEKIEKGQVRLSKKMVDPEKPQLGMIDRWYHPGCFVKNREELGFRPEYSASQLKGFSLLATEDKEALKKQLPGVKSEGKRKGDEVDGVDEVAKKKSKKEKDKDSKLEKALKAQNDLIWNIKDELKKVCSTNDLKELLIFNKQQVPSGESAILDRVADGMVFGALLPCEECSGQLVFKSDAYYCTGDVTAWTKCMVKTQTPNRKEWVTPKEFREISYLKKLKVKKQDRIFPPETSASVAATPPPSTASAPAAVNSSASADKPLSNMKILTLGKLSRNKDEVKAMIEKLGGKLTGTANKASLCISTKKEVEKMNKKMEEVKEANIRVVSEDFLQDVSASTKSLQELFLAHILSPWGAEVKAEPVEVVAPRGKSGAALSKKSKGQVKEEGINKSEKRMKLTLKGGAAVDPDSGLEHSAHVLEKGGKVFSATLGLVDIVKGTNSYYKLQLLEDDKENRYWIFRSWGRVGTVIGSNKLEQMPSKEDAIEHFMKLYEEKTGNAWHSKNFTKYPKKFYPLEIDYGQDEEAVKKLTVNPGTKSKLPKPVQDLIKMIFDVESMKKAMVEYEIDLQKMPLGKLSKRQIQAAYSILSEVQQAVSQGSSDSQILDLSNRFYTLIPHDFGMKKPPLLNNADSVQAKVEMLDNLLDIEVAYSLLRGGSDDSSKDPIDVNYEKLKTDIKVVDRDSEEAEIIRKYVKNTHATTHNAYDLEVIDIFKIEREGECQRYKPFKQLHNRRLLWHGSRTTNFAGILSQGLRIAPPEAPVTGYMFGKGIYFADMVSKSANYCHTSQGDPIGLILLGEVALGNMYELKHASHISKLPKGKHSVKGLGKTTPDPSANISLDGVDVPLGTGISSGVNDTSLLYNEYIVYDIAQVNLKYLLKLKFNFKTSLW
Summary of the method: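 PARP activity measured with a colorimetric histone biotinylated poly(ADP-ribose) incorporation kit. GSH (4 mM) with or without 40 nM GSTP1 in PBS pH 7.4 was preincubated 10 min at 37 °C. Reaction started by adding prodrug (10 μM substrate) and ran a further 10 min; absorbance read at 450 nm. Inhibitors tested over 0.01 nM–1 μM.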

A549 [3] = assay: Induction of apoptosis in human A549 cells assessed as cleaved caspase 3 level by immunoblot analysis; format: functional, cell-based
Summary of the method: (§1)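 A549 cells treated with compound, lysed and immunoblotted for cleaved caspase 8, caspases 3 and 7, and PARP (full-length and cleaved). Caspase 8 was read within 6 h at 1 μM. Representative of at least three independent experiments.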

A549 [4] = assay: Induction of endoplasmic reticulum stress in human A549 cells assessed as upregulation of CHOP protein expression by immunoblot analysis; format: functional, cell-based
Tumour [5] = assay: Drug metabolism in tumor of NCr nu/nu athymic mouse xenografted with human A549 cells assessed as metabolite formation at 92 umol/kg, iv administered two times a week for 4 weeks; format: ADME, organism-based, Neoplasm; conditions: in vivo, 672 h
Summary of the method: (§2)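 A549 cells (RPMI 1640 + 10% FBS, ≤4 passages) harvested at 70–80% confluence, 5 × 10^6 cells in PBS implanted s.c.; at ~3 mm × 3 mm tumors, mice randomized into groups of 12. Tail-vein injection at 92 μmol/kg in 20 μL DMSO, twice weekly for 4 weeks; saline or DMSO controls. Tumors caliper-measured twice weekly, volume = π/2 × L × W². Tumors resected at end, frozen, extracted for metabolite analysis by LC/MS.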

A549 [6] = assay: Induction of endoplasmic reticulum stress in human A549 cells assessed as protein glutathionylation measured within 1 hr post-drug treatment by immunoblot analysis; format: functional, cell-based
A549 [7] = assay: Induction of apoptosis in human A549 cells assessed as cleaved caspase 8 level at 1 uM within 6 hrs after drug treatment by immunoblot analysis; format: functional, cell-based; summary of the method: as §1
A549 [8] = assay: Induction of apoptosis in human A549 cells assessed as cleaved PARP level after 8 hrs by immunoblot analysis; format: functional, cell-based; summary of the method: as §1
A549 [9] = assay: Anticancer activity against human A549 cells xenografted in NCr nu/nu athymic mouse assessed as reduction of tumor growth at 92 umol/kg, iv administered two times a week for 4 weeks; format: functional, organism-based; summary of the method: as §2
A549 [10] = assay: Induction of endoplasmic reticulum stress in human A549 cells assessed as protein glutathionylation after 8 hrs by immunoblot analysis; format: functional, cell-based
A549 [11] = assay: Induction of endoplasmic reticulum stress in human A549 cells assessed as upregulation of ATF4 protein expression by immunoblot analysis; format: functional, cell-based
U-937 = assay: Drug metabolism in human U937 cells assessed as nitric oxide release at 5 uM by LC/MS/MS analysis in presence of GSH/GSTP1; conditions: u-937, 5 µM
Tumour [12] = assay: Drug uptake in tumor of NCr nu/nu athymic mouse xenografted with human A549 cells at 92 umol/kg, iv administered two times a week for 4 weeks; format: ADME, organism-based, Neoplasm; conditions: in vivo, 672 h; summary of the method: as §2
[13] = target: Glutathione S-transferase P (Homo sapiens, UniProt P09211); assay: Ratio of prodrug activation in presence of GSH and recombinant GSTP1 (unknown origin) to prodrug activation in presence of GSH by UV-Visible spectrophotometry
Glutathione S-transferase P, sequence (P09211 whole entry): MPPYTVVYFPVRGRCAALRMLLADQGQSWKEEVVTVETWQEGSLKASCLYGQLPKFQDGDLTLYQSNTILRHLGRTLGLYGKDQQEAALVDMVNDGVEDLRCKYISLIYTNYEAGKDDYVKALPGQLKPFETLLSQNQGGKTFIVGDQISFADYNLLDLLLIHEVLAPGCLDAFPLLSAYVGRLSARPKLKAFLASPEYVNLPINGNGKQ
Summary of the method: (§3)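 UV–vis kinetics at 37 °C in 0.1 M phosphate buffer, pH 7.4, with 50 μM DTPA and 4 mM GSH, with or without 40 nM recombinant GSTP1 or GSTA1. Substrate (typically 10 μM) added after thermal equilibration. Absorbance followed at 302 nm; first-order rate from an exponential fit. Ratios are k with enzyme over k with GSH alone.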

A549 [14] = assay: Drug metabolism in human A549 cells assessed as nitric oxide release at 10 uM by LC/MS/MS analysis in presence of GSH/GSTP1; format: ADME, cell-based; conditions: a549, 10 µM
Summary of the method: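 A549 cells were plated in 75 cm2 flasks and grown overnight at 37 °C, then treated with 10 μM compound for varying times up to 1 h. Cells were lysed in 10 mM HCl/acetonitrile, 5-sulfosalicylic acid was added, and the precipitate was spun off at 12000g for 15 min. Supernatant was filtered and metabolites were identified by positive-ion LC/MS/MS (Q-TOF, C18, water/acetonitrile/0.1% formic acid gradient).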

[15] = target: T1, MAP kinase p38 (Homo sapiens) (UniProt O15264+Q15759+Q16539+P53778); assay: Induction of p38 phosphorylation in human A549 cells after 8 hrs by immunoblot analysis; format: cell-based
Summary of the method: (§4)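 A549 cells treated with compound and p38 phosphorylation followed by immunoblot from 15 min to 8 h after the start of treatment. At least three independent experiments.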

A549 [16] = assay: Induction of apoptosis in human A549 cells assessed as cleaved PARP level by immunoblot analysis; format: functional, cell-based; summary of the method: as §1
[17] = Prodrug activation assessed as GSH reactivity in aqueous phosphate buffer at pH 7.4 by UV-Visible spectrophotometer analysis; format: physicochemical
Summary of the method: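 UV–vis kinetics at 37 °C in 0.1 M phosphate buffer, pH 7.4, with 50 μM DTPA and 4 mM GSH, with or without 40 nM recombinant GSTP1 or GSTA1. Substrate (typically 10 μM) added after thermal equilibration. Ratios are k with enzyme over k with GSH alone.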

[18] = target: T1, MAP kinase p38 (Homo sapiens); assay: Induction of p38 phosphorylation in human A549 cells within 15 mins after drug treatment by immunoblot analysis; format: cell-based; summary of the method: as §4
Mus musculus = assay: Systemic toxicity in NCr nu/nu athymic mouse xenografted with human A549 cells assessed as body weight at 92 umol/kg, iv administered two times a week for 4 weeks (reference value: 25.0 +/-0.78 gms); format: organism-based; conditions: in vivo, 672 h
A549 [19] = assay: Anticancer activity against human A549 cells assessed as reduction in number of colonies at 1 uM in presence of 3 nM proteasome inhibitor bortezomib by colony forming assay; format: functional, cell-based
Summary of the method: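 A549 colony forming assay after combined treatment with the proteasome inhibitor bortezomib.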

[20] = target: Eukaryotic translation initiation factor 2 subunit 1 (Homo sapiens) (UniProt P05198); assay: Induction of eIF2-alpha phosphorylation in human A549 cells by immunoblot analysis; format: cell-based
Eukaryotic translation initiation factor 2 subunit 1 (Homo sapiens), sequence (P05198 whole entry): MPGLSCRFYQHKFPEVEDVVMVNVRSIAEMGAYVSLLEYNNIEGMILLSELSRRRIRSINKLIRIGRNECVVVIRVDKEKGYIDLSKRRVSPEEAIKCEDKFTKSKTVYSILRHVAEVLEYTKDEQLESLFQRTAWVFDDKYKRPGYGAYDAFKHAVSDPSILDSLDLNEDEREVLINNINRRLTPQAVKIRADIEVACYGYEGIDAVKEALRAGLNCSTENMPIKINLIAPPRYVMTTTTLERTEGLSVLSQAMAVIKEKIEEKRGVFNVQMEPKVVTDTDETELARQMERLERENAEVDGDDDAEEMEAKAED

[21] = target: T2, Glutathione S-transferase A1 (Homo sapiens, UniProt P08263); assay: Ratio of prodrug activation in presence of GSH and recombinant GSTA1 (unknown origin) to prodrug activation in presence of GSH by UV-Visible spectrophotometry; summary of the method: as §3
T2 sequence (P08263 whole entry): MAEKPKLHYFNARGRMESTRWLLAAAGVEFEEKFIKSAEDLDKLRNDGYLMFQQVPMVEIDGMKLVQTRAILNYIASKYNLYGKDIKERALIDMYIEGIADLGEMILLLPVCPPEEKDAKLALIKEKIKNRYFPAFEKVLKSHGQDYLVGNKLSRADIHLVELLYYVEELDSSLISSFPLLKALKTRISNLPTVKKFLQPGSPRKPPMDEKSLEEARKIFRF

A549 [22] = assay: Induction of apoptosis in human A549 cells assessed as cleaved caspase 7 level by immunoblot analysis; format: functional, cell-based; summary of the method: as §1

inhibition [2]: Active
Drug metabolism (Tumour [5]): metabolite_detected
Drug metabolism (U-937): metabolite_detected
Drug uptake (Tumour [12]): Active
Ratio [13]: 13.3
Drug metabolism (A549 [14]): metabolite_detected
Activity [15]: Active
t1/2 [17]: 16 min
Activity [18]: Active
Activity [20]: Active
Ratio [21]: 9.2
SMILES: CN(C)/[N+]([O-])=N\Oc1cc(O/N=[N+](\[O-])N2CCN(C(=O)c3cc(Cc4n[nH]c(=O)c5ccccc45)ccc3F)CC2)c([N+](=O)[O-])cc1[N+](=O)[O-]
Activity (A549 [1]): Active
Activity (A549 [3]): Active
Activity (A549 [4]): Active
Activity (A549 [6]): Active
Activity (A549 [7]): Active
Activity (A549 [8]): Active
growth inhibition (GI) (A549 [9]): Active
Activity (A549 [10]): inactive
Activity (A549 [11]): Active
Activity (A549 [16]): Active
Activity (Mus musculus): 25.3 g
inhibition (A549 [19]): Active
Activity (A549 [22]): Active
